Assay results from paper PMC9058152 (RSC Advances, 2020).
In brackets after ≈: the same amount, converted by molar mass.

Key:
ovine COX-1 = target: T1, ovine COX-1 (Ovis aries, UniProt P05979); experiment: COX-1 inhibition enzyme immunoassay; format: biochemical
T1 sequence (P05979 25-600): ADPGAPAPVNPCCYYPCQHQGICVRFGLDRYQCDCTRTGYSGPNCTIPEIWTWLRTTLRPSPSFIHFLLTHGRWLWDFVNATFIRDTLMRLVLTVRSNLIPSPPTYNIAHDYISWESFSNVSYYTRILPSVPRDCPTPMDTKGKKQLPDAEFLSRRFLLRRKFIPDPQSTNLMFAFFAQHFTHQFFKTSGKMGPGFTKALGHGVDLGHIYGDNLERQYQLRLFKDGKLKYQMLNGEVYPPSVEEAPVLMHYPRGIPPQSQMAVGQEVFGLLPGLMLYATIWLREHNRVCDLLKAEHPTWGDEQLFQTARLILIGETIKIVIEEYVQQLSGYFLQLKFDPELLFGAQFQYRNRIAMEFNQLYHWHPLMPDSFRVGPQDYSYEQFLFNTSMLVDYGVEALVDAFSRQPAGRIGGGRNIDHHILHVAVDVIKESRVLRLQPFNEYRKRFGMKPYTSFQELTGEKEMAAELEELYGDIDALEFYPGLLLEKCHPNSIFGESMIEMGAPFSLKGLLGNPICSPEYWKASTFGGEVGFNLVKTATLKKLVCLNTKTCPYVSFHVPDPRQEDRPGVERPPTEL

[1] = test system: Mycobacterium tuberculosis (RCMB 010126); experiment: Microplate Alamar blue assay; format: cell-based; settings: RCMB010126, Mycobacterium tuberculosis RCMB 010126, MABA
[2] = test system: MCF-7 cells (human breast adenocarcinoma); experiment: MTT cytotoxicity assay on MCF-7; format: cell-based; settings: MCF7, 48 h, read-out: IC50 (μM) ± SD MCF-7
Method in brief: (§1)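 Cells grown in DMEM with 10% heat-inactivated FBS and 100 U ml⁻¹ penicillin/streptomycin at 37 °C, 5% CO₂. Seeded at 3 × 10⁴ cells per well and exposed for 48 h in serum-free medium to serial concentrations of test compound (DMSO), with doxorubicin as positive control. MTT (2.5 mg mL⁻¹) was added for 4 h, formazan dissolved in DMSO, and absorbance read at 570 nm. Viability was taken relative to untreated cells; triplicates were run on three days, and IC50 derived by probit analysis.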

[3] = test system: HepG-2 cells (human liver carcinoma); experiment: MTT cytotoxicity assay on HepG-2; format: cell-based; settings: HepG2, 48 h, read-out: IC50 (μM) ± SD HepG-2
Method in brief: as §1

ovine COX-2 = target: T2, ovine COX-2 (Ovis aries, UniProt P79208); experiment: COX-2 inhibition enzyme immunoassay; format: biochemical; settings: for Selectivity index (SI): COX-1 IC50/COX-2 IC50
T2 sequence (P79208 17-603): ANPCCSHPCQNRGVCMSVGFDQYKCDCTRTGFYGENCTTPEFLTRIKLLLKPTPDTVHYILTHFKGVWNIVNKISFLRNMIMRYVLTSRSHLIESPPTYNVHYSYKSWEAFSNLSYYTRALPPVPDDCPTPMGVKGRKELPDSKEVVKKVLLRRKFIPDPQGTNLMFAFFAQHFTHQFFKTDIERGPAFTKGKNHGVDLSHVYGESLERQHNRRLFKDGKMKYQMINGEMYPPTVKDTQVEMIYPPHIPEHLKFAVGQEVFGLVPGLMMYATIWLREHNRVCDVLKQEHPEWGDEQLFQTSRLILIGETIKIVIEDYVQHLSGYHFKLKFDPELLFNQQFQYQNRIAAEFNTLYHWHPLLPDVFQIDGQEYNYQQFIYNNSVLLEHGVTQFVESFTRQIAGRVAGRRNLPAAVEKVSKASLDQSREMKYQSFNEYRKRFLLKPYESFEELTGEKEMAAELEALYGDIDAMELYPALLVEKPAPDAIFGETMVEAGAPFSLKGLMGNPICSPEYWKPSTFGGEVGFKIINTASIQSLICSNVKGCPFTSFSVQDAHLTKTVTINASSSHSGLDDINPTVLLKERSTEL

| SMILES | IC50 (ovine COX-1) [µM] | MIC [1] [µg/mL] | IC50 [2] [µM] | IC50 [3] [µM] | IC50 (ovine COX-2) [µM] | Selectivity index (SI) (ovine COX-2) |
| --- | --- | --- | --- | --- | --- | --- |
| Cc1ccc(-n2cc(C(=O)c3ccc4ccccc4c3O)cc(C#N)c2=O)cc1 [Compound 3b, 5-(1-Hydroxy-2-naphthoyl)-2-oxo-1-(p-tolyl)nicotinonitrile] | 464 | 3.9 (≈ 10.3 µM) | 9.2 ± 0.6 | 36.8 ± 3.9 | 6.05 | 76.7 |
| COc1ccc(-n2cc(C(=O)c3ccc4ccccc4c3O)cc(C#N)c2=O)cc1 [Compound 3c, 5-(1-Hydroxy-2-naphthoyl)-1-(4-methoxyphenyl)-2-oxo-nicotinonitrile] | 789 |  | 8.5 ± 0.7 | 27.8 ± 2.4 | 0.53 | 1490 |
| N#Cc1cc(C(=O)c2ccc3ccccc3c2O)cn(-c2ccc(Br)cc2)c1=O [Compound 3d, 1-(4-Bromophenyl)-5-(1-hydroxy-2-naphthoyl)-2-oxo-nicotinonitrile] | 1420 | < 1 | 8.9 ± 0.7 | 30.1 ± 2.6 | 1.46 | 972.9 |
| N#Cc1cc(C(=O)c2ccc3ccccc3c2O)cn(-c2ccc([N+](=O)[O-])cc2)c1=O [Compound 3e, 5-(1-Hydroxy-2-naphthoyl)-1-(4-nitrophenyl)-2-oxo-nicotinonitrile] | 283 | < 2 | 9.3 ± 1.1 | 25.3 ± 2.1 | 1.68 | 168.7 |
| Cc1c(-n2cc(C(=O)c3ccc4ccccc4c3O)cc(C#N)c2=O)c(=O)n(-c2ccccc2)n1C [Compound 3f, 1-(1,5-Dimethyl-3-oxo-2-phenyl-2,3-dihydro-1H-pyrazol-4-yl)-5-(1-hydroxy-2-naphthoyl)-2-oxo-nicotinonitrile] | 728 | < 2 | 10.5 ± 1.1 | 30.5 ± 3.1 | 16.4 | 44.5 |
| Cc1cnc(-n2cc(C(=O)c3ccc4ccccc4c3O)cc(C#N)c2=O)s1 [Compound 3g, 5-(1-Hydroxy-2-naphthoyl)-1-(5-methylthiazol-2-yl)-2-oxo-nicotinonitrile] | 2580 | 3.9 (≈ 10.1 µM) | 12.1 ± 1.2 | 28.5 ± 2.9 | 48 | 53.8 |
| N#Cc1cc(C(=O)c2ccc3ccccc3c2O)cn(-c2nc3ccccc3s2)c1=O [Compound 3h, 1-(Benzo[d]thiazol-2-yl)-5-(1–Hydroxy-2-naphthoyl)-2-oxo-nicotinonitrile] | 684 | < 2 | 10.3 ± 1.2 | 28.1 ± 3.1 | 0.496 | 1380 |
| CC(=Nn1cc(C(=O)c2ccc3ccccc3c2O)cc(C#N)c1=O)c1cc2ccccc2oc1=O [Compound 3i, 5-(1-hydroxy-2-naphthoyl)-2-oxo-1-((1-(2-oxo-2H-chromen-3-yl)ethylidene)amino)nicotinonitrile] | 1500 | < 1 | 9.7 ± 0.8 | 30.5 ± 2.9 | 13.5 | 111.3 |
| N#CCC(=O)NN=Cc1coc2c(ccc3ccccc32)c1=O [Compound 5, 2-cyano-N′-((4-oxo-4H-benzo[h]chromen-3-yl)methylene)acetohydrazide] | 2070 | 3.9 (≈ 12.8 µM) | 10.7 ± 1.2 | 41.6 ± 3.5 | 24.6 | 84.3 |
| O=C(c1cnc2[nH]nc(O)c2c1)c1ccc2ccccc2c1O [Compound 6, 5-(1-hydroxy-2-naphthoyl)-3-hydroxy-1H-pyrazolo [3,4-b]pyridine] | 1070 | < 2 | 9.1 ± 0.5 | 34.9 ± 2.8 | 30.5 | 35.0 |
| O=C(C1=CNC(=S)NN=C1)c1ccc2ccccc2c1O [Compound 7, 6-(1-Hydroxy-2-naphthoyl)-3-thioxo-3,4-dihydro-2H-1,2,4-triazepine] | 732 | < 2 | 10.5 ± 0.9 | 28.8 ± 2.5 | 1.24 | 588.6 |
| O=C(C1=CSc2ccccc2N=C1)c1ccc2ccccc2c1O [Compound 8, 3-(1-Hydroxy-2-naphthoyl)benzo[b][1,4]thiazepine] | 858 | 7.81 (≈ 23.6 µM) | 9.7 ± 1.1 | 36.5 ± 3.4 | 0.754 | 1138 |
| CCOC1Oc2c(ccc3ccccc23)-c2n[nH]cc21 (centres unmarked) [Compound 10, 11-ethoxy-2,11-dihydrobenzo[7,8]chromeno[4,3-c]pyrazole] | 1000 | 7.81 (≈ 29.3 µM) | 9.3 ± 0.5 | 34.5 ± 2.6 | 1.01 | 989.3 |
| Cc1c(N=Cc2coc3c(ccc4ccccc43)c2=O)c(=O)n(-c2ccccc2)n1C [Compound 12a, 1,5-Dimethyl-4-(((4-oxo-4H-benzo[h]chromen-3-yl)methylene)amino)-2-phenyl-1,2-dihydro-3H-pyrazol-3-one] | 1220 | 62.5 (≈ 153 µM) | 10.2 ± 1.2 | 35.5 ± 3.6 | 24.7 | 49.5 |
| O=c1c(C=Nc2nc3ccccc3s2)coc2c1ccc1ccccc12 [Compound 12b, 3-((Benzo[d]thiazol-2-ylimino)methyl)-4H-benzo[h]chromen-4-one] | 1340 | 15.6 (≈ 43.9 µM) | 8.9 ± 0.7 | 40.1 ± 3.9 | 1.37 | 971.8 |
| COc1cccc2c1C(=O)c1c(O)c3c(c(O)c1C2=O)C[C@@](O)(C(=O)CO)C[C@@H]3O[C@H]1C[C@H](N)[C@H](O)[C@H](C)O1 [DOXO, Doxorubicin, reference compound] |  |  | 10.3 ± 0.8 | 28.5 ± 1.9 |  |  |
| NNC(=O)c1ccncc1 [IN, Isoniazid, reference compound] |  | 0.24 (≈ 1.75 µM) |  |  |  |  |
